In ChEMBL document CHEMBL4680154, “The optimization of xanthine derivatives leading to HBK001 hydrochloride as a potent dual ligand targeting DPP-IV and GPR119” (Eur J Med Chem, 2020):

Tests used:
[1] = Genotoxicity in Salmonella typhimurium TA98 incubated for 48 to 72 hrs by mini-Ames test; type: toxicity; conditions: salmonella enterica subsp. enterica serovar typhimurium; time 48-72 hrs
Outline: (§1)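 Mini-Ames test with Salmonella typhimurium TA98 and TA100, with 10% S9 mix or PBS, in top agar poured onto minimal agar in 6-well plates. Up to 1000 μg/well; DMSO solvent control. Incubated 37 °C for 48–72 h; revertants counted manually. Called positive at a dose-related increase of at least 2-fold over the solvent control.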

[2] = Acute toxicity in po dosed ICR mouse assessed as animal survival administered as single dose and observed for 7 days; type: organism-based; conditions: in vivo, time 7 day
Outline: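 Female ICR mice (18 to 21 g), ten animals, given one oral dose of 1.5 g/kg. The number surviving was recorded after 7 days of observation.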

[3] = molecular target: Voltage-gated inwardly rectifying potassium channel KCNH2 (Homo sapiens, UniProt Q12809); experiment: Inhibition of human ERG expressed in CHO cells by manual patch clamp assay; type: cell-based
Outline: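 CHO cells stably expressing hERG, cultured at least 24 h, then recorded by whole-cell voltage-clamp patch clamp.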

[4] = AUC(0 to t) in Sprague-Dawley rat plasma at 30 mg/kg, po measured up to 24 hrs; type: ADME, organism-based; set-up: route oral, dose 30 mg/kg, time <=24
Outline: (§2)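 Male SD rats (180–200 g), three per route, dosed as free base content. Oral formulation in 0.5% carboxymethyl cellulose; intravenous formulation in normal saline. Sampling at 5, 15, 30 min and 1, 1.5, 2, 4, 6, 8, 12, 24 h; plasma kept at -80 °C. Non-compartmental parameters; F = (AUCpo×dose iv)/(AUCiv×dose po).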

[5] = Mean residence time (0 to infinity) in Sprague-Dawley rat at 30 mg/kg, po measured up to 24 hrs; type: ADME, organism-based; conditions: in vivo; outline: as §2
[6] = Oral bioavailability in Sprague-Dawley rat at 30 mg/kg; type: ADME, organism-based; conditions: in vivo; outline: as §2
[7] = Elimination half-life in Sprague-Dawley rat plasma at 30 mg/kg, po measured up to 24 hrs; type: ADME, organism-based; conditions: read-out: beta t1/2 (converted); outline: as §2
[8] = Plasma protein binding in mouse at 5 uM after 5 hrs by LC-MS/MS based equilibrium dialysis method; type: ADME, cell-free; conditions: read-out: PPB (converted)
Outline: (§3)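 Equilibrium dialysis: compound spiked at 5 μM (1% DMSO) into pre-warmed 37 °C plasma, dialysed against phosphate buffer (1% DMSO) for 5 h at 37 °C with shaking at 100 rpm. Both compartments analysed by LC-MS/MS.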

[9] = Plasma protein binding in human at 5 uM after 5 hrs by LC-MS/MS based equilibrium dialysis method; type: ADME, cell-free; conditions: read-out: PPB (converted); outline: as §3
[10] = Metabolic stability in mouse liver microsomes assessed as parent compound remaining at 10 micromol/L measured after 30 mins in presence of NADPH generating system by LC-MS/MS analysis; type: ADME, Microsome; conditions: dose 10 µmol/L, read-out: Stabilty
Outline: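 Mouse liver microsomes (0.5 mg/mL protein), compound at 10 μmol/L, in Tris-HCl with an NADPH-generating system that starts the reaction. Incubated in duplicate at 37 °C for 30 min; stopped with ice-cold acetonitrile containing internal standard. Supernatant analysed by LC-MS/MS; remaining amount normalised to time zero. Inactivated microsomes served as negative control.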

[11] = AUC(0 to infinity) in Sprague-Dawley rat plasma at 30 mg/kg, po measured up to 24 hrs; type: ADME, organism-based; set-up: route oral, dose 30 mg/kg, time <=24; outline: as §2
[12] = Elimination half-life in Sprague-Dawley rat plasma at 3 mg/kg, iv measured up to 24 hrs; type: ADME, organism-based; conditions: read-out: beta t1/2 (converted); outline: as §2
[13] = Plasma protein binding in dog at 5 uM after 5 hrs by LC-MS/MS based equilibrium dialysis method; type: ADME, cell-free, Canis lupus familiaris; conditions: read-out: PPB (converted); outline: as §3
[14] = AUC(0 to t) in Sprague-Dawley rat plasma at 3 mg/kg, iv measured up to 24 hrs; type: ADME, organism-based; set-up: route intravenous, dose 3 mg/kg, time <=24; outline: as §2
Vero = experiment: Cytotoxicity against African green monkey Vero cells incubated for 48 hrs by MTT assay; conditions: Chlorocebus sabaeus
[15] = Apparent permeability in human Caco-2 cells at 50 uM after 1 hr by UPLC analysis; type: ADME, cell-based
Outline: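 Caco-2 cells grown 21 days on Transwell inserts (0.4 µm pores) into monolayers with TEER above 500 Ω×cm² before and after transport. Compound at 50 µM added apically, 1 h at 37 °C. Transported compound quantified by UPLC; Papp = (dQ/dt)/(C0×A).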

[16] = Plasma protein binding in rat at 5 uM after 5 hrs by LC-MS/MS based equilibrium dialysis method; type: ADME, cell-free; conditions: read-out: PPB (converted); outline: as §3
[17] = AUC(0 to infinity) in Sprague-Dawley rat plasma at 3 mg/kg, iv measured up to 24 hrs; type: ADME, organism-based; set-up: route intravenous, dose 3 mg/kg, time <=24; outline: as §2
[18] = Cmax in Sprague-Dawley rat plasma at 30 mg/kg, po measured up to 24 hrs; type: ADME, organism-based; set-up: route oral, dose 30 mg/kg, time <=24; outline: as §2
[19] = Mean residence time (0 to infinity) in Sprague-Dawley rat at 3 mg/kg, iv measured up to 24 hrs; type: ADME, organism-based; conditions: in vivo; outline: as §2
[20] = Tmax in Sprague-Dawley rat plasma at 30 mg/kg, po measured up to 24 hrs; type: ADME, organism-based; outline: as §2
[21] = Genotoxicity in Salmonella typhimurium TA100 incubated for 48 to 72 hrs by mini-Ames test; type: toxicity; conditions: salmonella enterica subsp. enterica serovar typhimurium; time 48-72 hrs; outline: as §1
[22] = Plasma protein binding in monkey at 5 uM after 5 hrs by LC-MS/MS based equilibrium dialysis method; type: ADME, cell-free, Macaca mulatta; conditions: rhesus monkey, read-out: PPB (converted); outline: as §3
[23] = Cmax in Sprague-Dawley rat plasma at 3 mg/kg, iv measured up to 24 hrs; type: ADME, organism-based; set-up: route intravenous, dose 3 mg/kg, time <=24; outline: as §2

Sequence of Voltage-gated inwardly rectifying potassium channel KCNH2 (Q12809 whole entry): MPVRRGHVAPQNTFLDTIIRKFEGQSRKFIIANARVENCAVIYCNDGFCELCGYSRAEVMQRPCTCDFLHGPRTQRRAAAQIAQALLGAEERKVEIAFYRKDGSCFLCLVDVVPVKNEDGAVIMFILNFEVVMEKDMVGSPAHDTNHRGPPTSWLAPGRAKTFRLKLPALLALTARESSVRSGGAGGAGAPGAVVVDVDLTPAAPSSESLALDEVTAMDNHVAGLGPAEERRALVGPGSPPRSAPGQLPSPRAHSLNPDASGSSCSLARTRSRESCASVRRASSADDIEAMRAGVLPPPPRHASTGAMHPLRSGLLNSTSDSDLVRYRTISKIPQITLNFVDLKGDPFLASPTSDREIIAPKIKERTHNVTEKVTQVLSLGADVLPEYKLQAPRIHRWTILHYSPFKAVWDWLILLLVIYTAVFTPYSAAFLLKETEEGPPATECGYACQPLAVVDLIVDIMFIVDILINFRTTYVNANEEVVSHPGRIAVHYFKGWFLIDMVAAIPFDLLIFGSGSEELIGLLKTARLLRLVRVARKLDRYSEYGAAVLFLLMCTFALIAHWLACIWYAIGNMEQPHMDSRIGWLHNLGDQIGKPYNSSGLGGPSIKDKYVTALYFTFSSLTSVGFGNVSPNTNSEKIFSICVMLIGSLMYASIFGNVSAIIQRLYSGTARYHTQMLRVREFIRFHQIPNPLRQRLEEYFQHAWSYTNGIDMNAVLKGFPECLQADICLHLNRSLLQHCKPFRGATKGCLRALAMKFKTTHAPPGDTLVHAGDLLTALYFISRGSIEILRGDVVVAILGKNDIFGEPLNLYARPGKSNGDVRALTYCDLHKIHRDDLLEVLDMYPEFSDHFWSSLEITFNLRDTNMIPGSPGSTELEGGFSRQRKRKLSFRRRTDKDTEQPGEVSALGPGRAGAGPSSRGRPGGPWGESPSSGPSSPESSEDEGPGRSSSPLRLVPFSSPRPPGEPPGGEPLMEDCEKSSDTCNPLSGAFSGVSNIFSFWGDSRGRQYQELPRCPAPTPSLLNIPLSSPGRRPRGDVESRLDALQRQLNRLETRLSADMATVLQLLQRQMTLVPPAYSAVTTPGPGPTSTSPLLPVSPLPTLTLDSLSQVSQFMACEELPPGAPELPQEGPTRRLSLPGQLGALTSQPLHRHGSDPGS

For `CC#CCn1c(N2CCC[C@@H](N)C2)nc2c1c(=O)n(CCCN1CCN(c3nc(-c4ccccc4)no3)CC1)c(=O)n2C.Cl`, the Activity [1] was “Non-Toxic”, the LD50 at 168 h [2] was over 1500 mg/kg and the IC50 [3] was 4.9 µM. The AUC(0-t) at 24 h [4] was 623 ng·h/mL, the MRT inf [5] was 2.22 h and the bioavailability [6] was 42.4%. The half-life [7] was 1.08 h, the fraction unbound at 5 h, 5 µM [8] was 0.015 and the fraction unbound at 5 h, 5 µM [9] was 0.028. The remaining at 0.5 h, 10 µM [10] was 49.3%, the AUC(0-inf) [11] was 656 ng·h/mL and the half-life [12] was 0.63 h. It also gave a fraction unbound at 5 h, 5 µM [13] of 0.037, an AUC(0-t) at 24 h [14] of 147 ng·h/mL and an IC50 (Vero) of over 64 µg/mL. The Papp at 1 h, 50 µM [15] was 19.1 ×10⁻⁶ cm/s, the fraction unbound at 5 h, 5 µM [16] was 0.039 and the AUC(0-inf) [17] was 167 ng·h/mL. For the same molecule, the Cmax [18] was 226 ng/mL, the MRT inf [19] was 0.73 h and the Tmax [20] was 1.33 h. For the same molecule, the Activity [21] was “Non-Toxic”, the fraction unbound at 5 h, 5 µM [22] was 0.04 and the Cmax [23] was 416 ng/mL.
